Source: PMC9115729 (Bioorganic & medicinal chemistry, 2020)

Columns and labels:
[1] = biological target: T1, human kidney-type glutaminase (hKGA124-669) (Homo sapiens, UniProt O94925); test: in vitro GLS assay with L-[3H]-glutamine as substrate; type: biochemical; settings: for GLS inhibitory potency in words: comparison with compounds 8 and 3a
T1 sequence (O94925 124-669): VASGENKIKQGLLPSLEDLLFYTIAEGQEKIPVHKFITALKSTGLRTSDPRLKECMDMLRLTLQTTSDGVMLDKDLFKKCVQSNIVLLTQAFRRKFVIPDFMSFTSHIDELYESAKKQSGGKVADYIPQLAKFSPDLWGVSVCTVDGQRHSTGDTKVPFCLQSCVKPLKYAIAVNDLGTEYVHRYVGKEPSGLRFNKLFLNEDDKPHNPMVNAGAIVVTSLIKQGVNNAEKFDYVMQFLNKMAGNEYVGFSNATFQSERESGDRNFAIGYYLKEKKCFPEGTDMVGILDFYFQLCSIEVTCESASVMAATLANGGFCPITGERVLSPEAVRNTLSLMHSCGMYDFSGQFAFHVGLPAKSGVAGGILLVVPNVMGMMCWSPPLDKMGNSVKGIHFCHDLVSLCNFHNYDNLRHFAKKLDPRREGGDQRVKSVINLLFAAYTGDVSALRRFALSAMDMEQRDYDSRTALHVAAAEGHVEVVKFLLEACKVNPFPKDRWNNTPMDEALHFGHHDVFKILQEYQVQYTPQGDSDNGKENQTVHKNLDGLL

GLS = settings: read-out: GLS inhibition IC50; literature value; cited from earlier work
[2] = type: physicochemical; settings: final concentrations of 1-10 μM
[3] = Aqueous solubility by the shake flask method; type: physicochemical; settings: PBS buffer, 37 °C, pH 7.4, aqueous buffer, thermodynamic from solid
Method in brief: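 Test compound added to PBS (pH 7.4) at 5 mg/mL and shaken at 1000 rpm for 24 h at 37 °C to reach saturation. The solution was then passed through a 0.45 μm PTFE filter and the filtrate diluted. Concentration was quantified by UHPLC–Orbitrap MS on a C18 column (35 °C) with a 0.1% formic acid water/acetonitrile gradient, against a 5-10000 nM calibration curve.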

GLS inhibitory potency in words [1] | SMILES | also measured
negligible activity | O=C(Cc1ccccc1)Nc1nnc(CSCc2nnc(NC(=O)Cc3ccccc3)s2)s1 [Compound 2b, N,N’-(5,5’-Thiobis(methylene)bis(1,3,4-thiadiazole-5,2-diyl))bis(2-phenylacetamide), reference compound] | GLS inhibitory activity ([1]; at concentrations up to 100 μM): no inhibitory activity; IC50 (GLS): > 20 µM
 | O=C(Cc1ccccc1)Nc1nnc(CCSc2nnc(NC(=O)Cc3ccccc3)s2)s1 [Compound 3a, 2-Phenyl-N-(5-(2-(5-(2-phenylacetamido)-1,3,4-thiadiazol-2-yl)ethylthio)-1,3,4-thiadiazol-2-yl)acetamide] | behaviour on addition of stock solution to cell culture media [2]: precipitation
substantially weaker potency | Nc1nnc(CCSc2ccc(NC(=O)Cc3ccccc3)nn2)s1 [Compound 18, N-(6-(2-(5-Amino-1,3,4-thiadiazol-2-yl)ethylthio)pyridazin-3-yl)-2-phenylacetamide] | 
substantially weaker potency | O=C(Cc1ccccc1)Nc1ccc(SCCc2nnc(NC(=O)Cc3ccccc3)s2)nn1 [Compound 19, 2-Phenyl-N-(6-(2-(5-(2-phenylacetamido)-1,3,4-thiadiazol-2-yl)ethylthio)pyridazin-3-yl)acetamide] | 
comparable | Nc1nnc(SCCc2ccc(NC(=O)Cc3ccccc3)nn2)s1 [Compound 24, N-(6-(2-(5-Amino-1,3,4-thiadiazol-2-ylthio)ethyl)pyridazin-3-yl)-2-phenylacetamide] | 
comparable | O=C(Cc1ccccc1)Nc1ccc(CCSc2nnc(NC(=O)Cc3ccccc3)s2)nn1 [Compound 25, 2-Phenyl-N-(6-(2-(5-(2-phenylacetamido)-1,3,4-thiadiazol-2-ylthio)ethyl)pyridazin-3-yl)acetamide] | solubility at 24 h [3]: < 1 µM
